Measured values reported in PubChem BioAssay AID1019 (Sanford-Burnham Center for Chemical Genomics, 2008).
In all, about 190,000 compounds went through this assay and fewer than 10 were called active.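 How the source made its calls: active means over 50% inhibition of intestinal alkaline phosphatase at 20 µM in the single-dose screen; inactive means the rest.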 The list is a sample of the results.

Tested on: alkaline phosphatase, intestinal [Bos taurus]
Test: bovine intestinal alkaline phosphatase inhibitors, primary screen, selectivity assay for TNAP inhibitor project, biochemical, bovine IAP, CDP-star luminescence (AID 1019)
Conditions: purified bovine IAP, 30 min, at 20 µM, hits give high values
Procedure, shortened: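 System: purified bovine intestinal alkaline phosphatase (IAP) enzyme; Input: IAP diluted 1/65,000,000 in the well; Measured by: CDP-star luminescence signal; Compound dosing: 20 µM single dose; Incubation: 30 min reaction at room temperature.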

inhibition, inactive:
CC(C)C(=O)Nc1ccc2oc(=O)ccc2c1 7%
CCOC(=O)/C(C#N)=C/c1ccc(N2CCCCC2)cc1 11.8%
CC(C)(c1ccccc1)c1ccc(OCCN)cc1 14.7%
COC(=O)Cc1ccc(NC(=S)NCc2ccco2)cc1 4%
COc1ccc(/C=N/N=C2/C(=O)Nc3ccccc32)cc1O 5%
COc1cc(NS(=O)(=O)c2ccc(NC(=O)CN3C(=O)c4ccccc4C3=O)cc2)ncn1 3.8%
CN(C)CCN=c1cc(-c2ccccc2)oc2ccc(Cl)cc12 -8.9%
CC(C)(C)NC(=O)c1ccc(Cn2cc(C(F)(F)F)ccc2=O)cc1 4.3%
Oc1ccc(N2CCN(C(=S)NCc3ccccc3)CC2)cc1 6.1%
CCCCN(CC)CCCNC(=O)c1ccc(CSc2nc3ccncc3[nH]2)cc1 -24%
O=C(CCc1ccccc1)Nc1nn[nH]n1 5.5%
CC1CCCN(CC(O)COc2ccc3c(c2)OCO3)C1 (stereo not given) 3.1%
Cc1ccccc1C1CC(c2cccs2)=NN1S(C)(=O)=O (stereo not given) 18.1%
CCN(c1ccccc1)S(=O)(=O)c1ccc2[nH]c(=O)[nH]c2c1 3.4%
O=S(=O)(NCCc1ccc(F)cc1)c1cccc2cccnc12 10.8%
COc1cc(/C=C/C(=O)OCC(=O)N2CCOCC2)ccc1OCC#N -7.3%
O=C(Cn1cnc2ccccc21)N/N=C/c1ccco1 -22.7%
CC1CC(C)CN(CCC(=O)Nc2ccc3c(c2)CCC3)C1 (stereo not given) -14.7%
O=C(COC(=O)/C=C/c1ccc(S(=O)(=O)N2CCCCCC2)cc1)NCc1ccccc1Cl 14.5%
CCCNC(=O)NC(=O)COC(=O)CC(NC(N)=O)c1ccc(Cl)cc1 (stereo not given) 7.6%
Cc1c(C=O)c2ccccc2n1CC(=O)O -6.7%
CCn1nc(C)c(CN2CCN(Cc3ccc(OC)c(C)c3C)C(CCO)C2)c1C (stereo not given) -4.7%
COc1ccc(C2CC(c3cccs3)Nc3nnnn32)cc1 (stereo not given) 16.6%
CCN(CC)C(=O)N(CC)Cc1ccccc1 -1.7%
Cc1ccc(Nc2c(F)c(F)c(F)c(F)c2C(=O)O)c(C)c1 1.3%
C=CCN(c1ccc(Cl)cc1)S(=O)(=O)c1cccc(C(=O)OCC(=O)N(C)C)c1 -6.8%
Cn1cc(-c2ccccc2)cc(C#N)c1=O -3.4%
CC(C)(C)n1ncc2c(=O)n(Cc3ccc(Cl)cc3)cnc21 -1.6%
CCCCCCCNc1nc(Cl)nc(NCCO)n1 -10.7%
CCOC(=O)C1(Cc2ccccc2C(F)(F)F)CCN(C(=O)c2cc(C)n(C)n2)CC1 -5.4%
CCN(CC)CCNc1nc(-c2ccc(OC(F)F)cc2)c(C)s1 -8.2%
O=C(Nc1cccc(F)c1)c1coc(=O)c(Br)c1 13.2%
COC(=O)c1ccc(C(=O)OC)c(NC(=S)N2CCN(c3ccc(F)cc3)CC2)c1 -5.9%
CC(NC(=O)CCC(=O)N1CCN(S(=O)(=O)c2ccc(Cl)cc2)CC1)c1ccccc1 (stereo not given) -56.8%
COc1cc(C(=S)NC2CCCCC2)ccc1O 5.4%
CCOc1ccc(NC(=S)NC(=O)/C=C/c2ccc(OC)cc2)c([N+](=O)[O-])c1 -34%
C=CCO/N=C/C1=C(O)C(C(=O)OC)C(C)(C)CC1=O (stereo not given) -21.8%
CC(NC(=O)CC1SC(N)=NC1=O)c1ccccc1 (stereo not given) -8.1%
C/C(=N\NC(=O)c1ccc(CSc2nc(C)cc(C)n2)cc1)C1CCCCC1 -2.1%
COc1ccc(OC)c(CNC(=O)c2cc(=O)[nH]c3ccc(S(=O)(=O)N4CCCC4)cc23)c1 9.9%
Cc1cccc(NC(=O)c2nnn(-c3cccc(C(F)(F)F)c3)c2N)c1 6.8%
CCOC(=O)N1CCN(C(=O)C2CCN(Cc3ccc(OC)cc3OC)CC2)CC1 3.5%
O=C(NCCc1ccccc1)C1CCN(S(=O)(=O)c2ccc(Br)s2)CC1 2.9%
CSc1nc2c(c(=O)[nH]1)C(c1cccc(Cl)c1Cl)CC(=O)N2 (stereo not given) -12.6%
Cc1ccc(CCC(=O)Nc2ncc(Cc3cc(Cl)ccc3Cl)s2)o1 5.3%
